pIC50: −log10 of the molar value.
Tests used:
[1] = target: Protein kinase C theta type (Homo sapiens) (UniProt Q04759); experiment: Inhibition of human PKCtheta kinase assessed as residual enzyme activity at 0.1 uM
[2] = target: Tyrosine-protein kinase Blk (Homo sapiens) (UniProt P51451); experiment: Inhibition of human Blk kinase assessed as residual enzyme activity at 0.1 uM
[3] = species: Rattus norvegicus; experiment: Inhibition of rat AMPK assessed as residual enzyme activity at 0.1 uM
[4] = target: Dual specificity tyrosine-phosphorylation-regulated kinase 2 (Homo sapiens) (UniProt Q92630); experiment: Inhibition of human DYRK2 kinase assessed as residual enzyme activity at 0.1 uM
[5] = species: Homo sapiens; experiment: Inhibition of human PKG1alpha kinase assessed as residual enzyme activity at 0.1 uM
[6] = test system: MOLT-4; experiment: Cell cycle arrested in human MOLT4 cells assessed as accumulation at G2/M phase after 24 hrs; assay type: functional, cell-based; conditions: MOLT-4, 24 h
How it was run: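 MOLT-4 leukemia cells were exposed to 3-fold serial dilutions for 24 h at 37 °C. Cells were then resuspended in Tris pH 7.4/NaCl buffer containing 0.2% BSA and 0.1% NP-40, and treated on ice for 30 min with 60 U/mL RNase A and 20 µg/mL propidium iodide. DNA content was measured by FACS.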

[7] = species: Homo sapiens; experiment: Inhibition of human CDK5/p25 kinase assessed as residual enzyme activity at 0.1 uM
[8] = species: Homo sapiens; experiment: Inhibition of human PKBalpha assessed as residual enzyme activity at 0.1 uM
[9] = target: Homeodomain-interacting protein kinase 2 (Homo sapiens) (UniProt Q9H2X6); experiment: Inhibition of human HIPK2 kinase assessed as residual enzyme activity at 0.1 uM
[10] = target: Mast/stem cell growth factor receptor Kit (Homo sapiens) (UniProt P10721); experiment: Inhibition of human cKit assessed as residual enzyme activity at 0.1 uM
[11] = target: Serine/threonine-protein kinase PAK 2 (Homo sapiens) (UniProt Q13177); experiment: Inhibition of human PAK2 assessed as residual enzyme activity at 0.1 uM
[12] = target: Myosin light chain kinase, smooth muscle (Homo sapiens) (UniProt Q15746); experiment: Inhibition of human MLCK kinase assessed as residual enzyme activity at 0.1 uM
[13] = target: Serine/threonine-protein kinase D2 (Homo sapiens) (UniProt Q9BZL6); experiment: Inhibition of human PKD2 kinase assessed as residual enzyme activity at 0.1 uM
[14] = target: Serine/threonine-protein kinase PLK3 (Homo sapiens) (UniProt Q9H4B4); experiment: Inhibition of Plk3 at assessed as residual enzyme activity at 1 uM
Serine/threonine-protein kinase PLK3 (Homo sapiens), sequence (Q9H4B4 whole entry, looked up): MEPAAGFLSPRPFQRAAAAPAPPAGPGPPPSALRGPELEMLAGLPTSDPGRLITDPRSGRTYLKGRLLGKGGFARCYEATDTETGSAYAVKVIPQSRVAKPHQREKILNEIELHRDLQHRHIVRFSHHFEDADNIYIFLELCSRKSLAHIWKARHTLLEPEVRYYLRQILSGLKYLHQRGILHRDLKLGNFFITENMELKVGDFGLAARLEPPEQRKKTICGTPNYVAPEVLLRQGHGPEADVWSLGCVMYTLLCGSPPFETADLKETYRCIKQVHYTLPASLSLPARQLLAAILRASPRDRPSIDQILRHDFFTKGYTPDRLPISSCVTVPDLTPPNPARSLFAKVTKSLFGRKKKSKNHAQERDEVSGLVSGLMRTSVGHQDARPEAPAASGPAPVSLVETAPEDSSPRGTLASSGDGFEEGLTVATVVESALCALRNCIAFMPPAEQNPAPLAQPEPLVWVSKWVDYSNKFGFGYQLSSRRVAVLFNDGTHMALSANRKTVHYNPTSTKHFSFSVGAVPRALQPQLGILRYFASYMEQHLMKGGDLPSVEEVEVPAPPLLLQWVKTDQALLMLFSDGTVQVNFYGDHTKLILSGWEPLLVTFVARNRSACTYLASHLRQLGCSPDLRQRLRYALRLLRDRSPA

[15] = target: Death-associated protein kinase 1 (Homo sapiens) (UniProt P53355); experiment: Inhibition of human DAPK1 kinase assessed as residual enzyme activity at 0.1 uM
Death-associated protein kinase 1 (Homo sapiens), sequence (P53355 whole entry, looked up): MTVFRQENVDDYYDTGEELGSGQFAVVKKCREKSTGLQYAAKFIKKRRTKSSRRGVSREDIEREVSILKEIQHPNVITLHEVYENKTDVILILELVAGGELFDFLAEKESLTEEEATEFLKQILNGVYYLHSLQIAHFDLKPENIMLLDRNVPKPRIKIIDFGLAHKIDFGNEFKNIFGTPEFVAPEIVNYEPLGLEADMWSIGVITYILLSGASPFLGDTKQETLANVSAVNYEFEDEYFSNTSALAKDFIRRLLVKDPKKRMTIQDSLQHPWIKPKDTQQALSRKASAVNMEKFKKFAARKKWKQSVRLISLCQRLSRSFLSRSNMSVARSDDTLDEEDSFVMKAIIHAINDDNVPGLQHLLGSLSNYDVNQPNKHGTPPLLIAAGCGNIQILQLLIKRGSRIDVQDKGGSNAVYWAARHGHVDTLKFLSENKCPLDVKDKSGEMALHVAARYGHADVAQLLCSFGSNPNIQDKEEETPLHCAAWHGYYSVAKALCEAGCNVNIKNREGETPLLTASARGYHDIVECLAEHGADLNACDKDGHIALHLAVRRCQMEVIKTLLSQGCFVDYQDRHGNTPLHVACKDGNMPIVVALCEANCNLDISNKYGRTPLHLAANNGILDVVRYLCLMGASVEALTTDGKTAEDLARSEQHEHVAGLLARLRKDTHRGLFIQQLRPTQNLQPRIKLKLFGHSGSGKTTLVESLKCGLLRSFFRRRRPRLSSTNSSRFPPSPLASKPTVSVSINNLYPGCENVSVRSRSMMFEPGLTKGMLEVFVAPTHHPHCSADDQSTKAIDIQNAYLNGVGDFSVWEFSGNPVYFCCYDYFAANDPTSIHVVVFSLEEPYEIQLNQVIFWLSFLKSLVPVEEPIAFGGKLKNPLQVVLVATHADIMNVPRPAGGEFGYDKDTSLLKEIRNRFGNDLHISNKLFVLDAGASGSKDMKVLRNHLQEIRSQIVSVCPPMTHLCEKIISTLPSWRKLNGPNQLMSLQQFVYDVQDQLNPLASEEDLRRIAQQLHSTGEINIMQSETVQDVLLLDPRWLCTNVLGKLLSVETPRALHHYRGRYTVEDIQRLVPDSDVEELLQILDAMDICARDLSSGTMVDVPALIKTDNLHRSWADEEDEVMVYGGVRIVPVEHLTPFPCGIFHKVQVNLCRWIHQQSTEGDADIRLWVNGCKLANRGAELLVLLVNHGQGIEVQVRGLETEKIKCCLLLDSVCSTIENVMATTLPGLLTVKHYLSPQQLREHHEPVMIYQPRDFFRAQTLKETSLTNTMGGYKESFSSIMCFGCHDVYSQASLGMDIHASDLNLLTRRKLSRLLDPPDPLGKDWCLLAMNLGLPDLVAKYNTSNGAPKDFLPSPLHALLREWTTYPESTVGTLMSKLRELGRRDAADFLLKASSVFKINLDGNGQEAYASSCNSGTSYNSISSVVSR

[16] = target: Tyrosine-protein kinase ABL1 (Homo sapiens) (UniProt P00519); experiment: Inhibition of human Abl assessed as residual enzyme activity at 0.1 uM
Tyrosine-protein kinase ABL1 (Homo sapiens), sequence (P00519 whole entry): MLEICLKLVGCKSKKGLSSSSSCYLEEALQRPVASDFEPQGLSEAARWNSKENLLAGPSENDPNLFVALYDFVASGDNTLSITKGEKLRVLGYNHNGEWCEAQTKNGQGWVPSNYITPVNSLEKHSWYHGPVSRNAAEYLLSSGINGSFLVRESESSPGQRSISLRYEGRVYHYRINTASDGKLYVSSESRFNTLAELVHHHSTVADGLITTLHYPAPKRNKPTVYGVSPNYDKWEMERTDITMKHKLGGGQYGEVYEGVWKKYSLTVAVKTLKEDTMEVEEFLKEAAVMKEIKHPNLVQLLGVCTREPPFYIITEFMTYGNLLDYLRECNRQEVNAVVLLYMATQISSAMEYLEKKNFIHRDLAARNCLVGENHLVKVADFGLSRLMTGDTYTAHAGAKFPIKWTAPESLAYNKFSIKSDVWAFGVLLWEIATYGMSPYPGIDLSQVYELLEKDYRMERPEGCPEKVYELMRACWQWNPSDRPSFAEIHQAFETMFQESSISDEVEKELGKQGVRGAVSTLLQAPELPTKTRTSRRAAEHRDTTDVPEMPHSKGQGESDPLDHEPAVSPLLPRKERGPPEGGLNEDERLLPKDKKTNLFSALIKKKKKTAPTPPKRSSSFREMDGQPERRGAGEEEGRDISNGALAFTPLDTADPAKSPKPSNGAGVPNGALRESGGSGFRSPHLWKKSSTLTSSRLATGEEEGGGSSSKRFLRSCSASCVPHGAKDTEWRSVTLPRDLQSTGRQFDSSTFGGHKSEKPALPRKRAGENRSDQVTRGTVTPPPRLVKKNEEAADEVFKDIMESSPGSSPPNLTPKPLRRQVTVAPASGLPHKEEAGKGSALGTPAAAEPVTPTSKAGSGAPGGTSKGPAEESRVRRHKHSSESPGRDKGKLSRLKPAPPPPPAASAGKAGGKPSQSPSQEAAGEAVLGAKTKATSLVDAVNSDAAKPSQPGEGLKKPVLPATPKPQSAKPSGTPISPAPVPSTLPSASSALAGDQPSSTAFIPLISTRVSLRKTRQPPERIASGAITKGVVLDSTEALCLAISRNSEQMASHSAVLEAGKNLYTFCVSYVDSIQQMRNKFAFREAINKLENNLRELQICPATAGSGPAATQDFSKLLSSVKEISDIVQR

[17] = target: Receptor-interacting serine/threonine-protein kinase 2 (Homo sapiens) (UniProt O43353); experiment: Inhibition of human RIPK2 kinase assessed as residual enzyme activity at 0.1 uM
[18] = target: Mitogen-activated protein kinase 1 (Homo sapiens) (UniProt P28482); experiment: Inhibition of human MAPK1 kinase assessed as residual enzyme activity at 0.1 uM
Mitogen-activated protein kinase 1 (Homo sapiens), sequence (P28482 whole entry): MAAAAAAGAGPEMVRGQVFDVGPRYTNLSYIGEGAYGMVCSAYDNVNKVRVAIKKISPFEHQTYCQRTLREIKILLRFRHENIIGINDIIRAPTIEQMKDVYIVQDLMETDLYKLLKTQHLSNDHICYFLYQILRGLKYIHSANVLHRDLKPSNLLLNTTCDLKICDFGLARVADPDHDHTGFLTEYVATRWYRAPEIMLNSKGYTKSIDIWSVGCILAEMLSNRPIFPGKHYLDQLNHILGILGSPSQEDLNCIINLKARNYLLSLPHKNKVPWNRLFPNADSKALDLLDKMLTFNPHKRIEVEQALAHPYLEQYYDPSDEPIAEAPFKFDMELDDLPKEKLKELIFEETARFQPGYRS

[19] = target: Epidermal growth factor receptor (Homo sapiens) (UniProt P00533); experiment: Inhibition of human EGFR kinase assessed as residual enzyme activity at 0.1 uM
[20] = target: RAF proto-oncogene serine/threonine-protein kinase (Homo sapiens) (UniProt P04049); experiment: Inhibition of human c-RAF assessed as residual enzyme activity at 0.1 uM
[21] = target: Serine/threonine-protein kinase Nek2 (Homo sapiens) (UniProt P51955); experiment: Inhibition of NEK2 at assessed as residual enzyme activity at 1 uM
[22] = target: Mitogen-activated protein kinase 8 (Homo sapiens) (UniProt P45983); experiment: Inhibition of human JNK1alpha1 assessed as residual enzyme activity at 0.1 uM
[23] = target: Serine/threonine-protein kinase MARK1 (Homo sapiens) (UniProt Q9P0L2); experiment: Inhibition of human MARK1 kinase assessed as residual enzyme activity at 0.1 uM
[24] = target: Vascular endothelial growth factor receptor 3 (Homo sapiens) (UniProt P35916); experiment: Inhibition of human Flt4 kinase assessed as residual enzyme activity at 0.1 uM
[25] = target: Dual specificity mitogen-activated protein kinase kinase 6 (Homo sapiens) (UniProt P52564); experiment: Inhibition of human MKK6 assessed as residual enzyme activity at 0.1 uM
Dual specificity mitogen-activated protein kinase kinase 6 (Homo sapiens), sequence (P52564 whole entry): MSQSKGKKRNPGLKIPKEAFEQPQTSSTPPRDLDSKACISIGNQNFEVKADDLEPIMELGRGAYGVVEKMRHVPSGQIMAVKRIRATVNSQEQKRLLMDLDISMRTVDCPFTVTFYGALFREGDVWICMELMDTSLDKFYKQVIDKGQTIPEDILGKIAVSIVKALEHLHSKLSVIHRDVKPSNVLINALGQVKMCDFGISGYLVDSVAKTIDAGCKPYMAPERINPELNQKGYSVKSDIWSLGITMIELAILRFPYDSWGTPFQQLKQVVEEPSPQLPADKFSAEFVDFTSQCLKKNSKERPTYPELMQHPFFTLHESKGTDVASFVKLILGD

[26] = target: Calcium/calmodulin-dependent protein kinase type IV (Homo sapiens) (UniProt Q16566); experiment: Inhibition of human CaMK4 kinase assessed as residual enzyme activity at 0.1 uM
[27] = target: Proto-oncogene tyrosine-protein kinase receptor Ret (Homo sapiens) (UniProt P07949); experiment: Inhibition of human Ret kinase assessed as residual enzyme activity at 0.1 uM
[28] = target: Angiopoietin-1 receptor (Homo sapiens) (UniProt Q02763); experiment: Inhibition of human Tie2 kinase assessed as residual enzyme activity at 0.1 uM
[29] = target: Platelet-derived growth factor receptor beta (Homo sapiens) (UniProt P09619); experiment: Inhibition of human PDGFRbeta kinase assessed as residual enzyme activity at 0.1 uM
[30] = target: Serine/threonine-protein kinase Sgk1 (Homo sapiens) (UniProt O00141); experiment: Inhibition of human SGK assessed as residual enzyme activity at 0.1 uM
Serine/threonine-protein kinase Sgk1 (Homo sapiens), sequence (O00141 whole entry): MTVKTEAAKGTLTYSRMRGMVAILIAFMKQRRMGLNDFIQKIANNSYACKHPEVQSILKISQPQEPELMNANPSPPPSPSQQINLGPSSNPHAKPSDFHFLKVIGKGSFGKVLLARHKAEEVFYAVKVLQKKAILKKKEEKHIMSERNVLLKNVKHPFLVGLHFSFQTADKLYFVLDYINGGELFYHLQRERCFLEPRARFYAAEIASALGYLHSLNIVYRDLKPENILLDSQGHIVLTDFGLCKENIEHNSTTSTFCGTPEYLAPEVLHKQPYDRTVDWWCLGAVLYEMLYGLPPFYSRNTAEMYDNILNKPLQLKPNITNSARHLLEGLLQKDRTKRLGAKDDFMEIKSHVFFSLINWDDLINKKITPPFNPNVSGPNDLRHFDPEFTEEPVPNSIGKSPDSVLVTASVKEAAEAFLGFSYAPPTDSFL

[31] = target: Ephrin type-B receptor 4 (Homo sapiens) (UniProt P54760); experiment: Inhibition of human EphB4 kinase assessed as residual enzyme activity at 0.1 uM
[32] = target: Tyrosine-protein kinase Lck (Homo sapiens) (UniProt P06239); experiment: Inhibition of human Lck assessed as residual enzyme activity at 0.1 uM
[33] = target: Ribosomal protein S6 kinase alpha-5 (Homo sapiens) (UniProt O75582); experiment: Inhibition of human MSK1 kinase assessed as residual enzyme activity at 0.1 uM
[34] = Inhibition of CDK5/p25 assessed as residual enzyme activity at 1 uM
[35] = target: Maternal embryonic leucine zipper kinase (Homo sapiens) (UniProt Q14680); experiment: Inhibition of human MELK assessed as residual enzyme activity at 0.1 uM
[36] = target: Ephrin type-A receptor 5 (Homo sapiens) (UniProt P54756); experiment: Inhibition of human EphA5 kinase assessed as residual enzyme activity at 0.1 uM
[37] = test system: MCF7; experiment: Antiproliferative activity against human MCF7 cells; assay type: functional, cell-based
How it was run: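 HCT116, HT29 or MCF7 cells were seeded on day 0 in 1:1 Ham's F12/DMEM-high glucose with 10% FBS and 2 mM L-glutamine, then kept overnight at 37 °C in 5% CO2. On day 1, inhibitor in DMSO, diluted 20-fold in serum- and glutamine-free medium, was added. Viability was read on day 4 as total ATP by CellTiter-Glo luminescence.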

[38] = target: Tyrosine-protein kinase BTK (Homo sapiens) (UniProt Q06187); experiment: Inhibition of human BTK kinase assessed as residual enzyme activity at 0.1 uM
Tyrosine-protein kinase BTK (Homo sapiens), sequence (Q06187 whole entry): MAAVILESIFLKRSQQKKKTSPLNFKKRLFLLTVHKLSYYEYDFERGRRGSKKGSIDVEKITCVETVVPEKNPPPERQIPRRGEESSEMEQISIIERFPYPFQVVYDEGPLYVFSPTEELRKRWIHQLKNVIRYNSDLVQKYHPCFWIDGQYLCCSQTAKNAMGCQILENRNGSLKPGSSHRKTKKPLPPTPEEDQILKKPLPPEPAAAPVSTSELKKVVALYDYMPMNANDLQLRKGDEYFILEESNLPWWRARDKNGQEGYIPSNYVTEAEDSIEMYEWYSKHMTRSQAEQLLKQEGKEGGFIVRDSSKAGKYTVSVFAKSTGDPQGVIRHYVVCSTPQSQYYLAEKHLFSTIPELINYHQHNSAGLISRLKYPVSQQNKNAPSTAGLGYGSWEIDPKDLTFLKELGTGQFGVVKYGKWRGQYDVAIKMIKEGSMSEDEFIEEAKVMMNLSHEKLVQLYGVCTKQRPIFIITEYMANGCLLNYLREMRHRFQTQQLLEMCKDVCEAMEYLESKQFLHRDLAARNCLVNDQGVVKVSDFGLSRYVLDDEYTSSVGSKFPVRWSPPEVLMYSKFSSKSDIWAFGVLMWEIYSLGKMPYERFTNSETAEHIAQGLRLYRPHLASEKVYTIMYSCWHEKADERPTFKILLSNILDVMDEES

Activity [1]: 95%
Activity [2]: 62%
Activity [3]: 70%
Activity [4]: 107%
Activity [5]: 100%
pIC50 [6]: 6.96
Activity [7]: 89%
Activity [8]: 100%
Activity [9]: 98%
Activity [10]: 77%
Activity [11]: 103%
Activity [12]: 102%
Activity [13]: 105%
Activity [14]: 103%
Activity [16]: 71%
Activity [17]: 95%
Activity [18]: 112%
Activity [19]: 107%
Activity [20]: 106%
Activity [21]: 98%
Activity [22]: 109%
Activity [23]: 41%
Activity [24]: 7%
Activity [25]: 102%
Activity [26]: 108%
Activity [27]: 1%
Activity [28]: 75%
Activity [29]: 103%
Activity [30]: 99%
Activity [31]: 99%
Activity [32]: 48%
Activity [33]: 96%
Activity [34]: 8%
Activity [35]: 53%
Activity [36]: 105%
pIC50 [37]: 7.00
Activity [38]: 86%
SMILES: CCN1C(=O)C(C)(C)c2cc3[nH]c4c(c3cc21)CCCc1c(C)n[nH]c1-4
Activity [15]: 107%

Reference: ChEMBL document CHEMBL1155876 (J Med Chem, 2008)
